In ChEMBL document CHEMBL1781977, “Design and synthesis of 3,5-diarylisoxazole derivatives as novel class of anti-hyperglycemic and lipid lowering agents” (Bioorg Med Chem, 2009):
The source made the active and inactive calls. The calls are words filed in the database; no cut-off is given here.

Key:
[1] = system: Rattus norvegicus; assay: Antihyperglycemic activity in Charles Foster/Wistar albino rat assessed as reduction in blood glucose level at 100 mg/kg, po administered 30 mins before sucrose challenge; assay type: functional
How it was run: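 Male Charles Foster/Wistar rats, 160 ± 20 g, fasted 16 h; animals with glucose 60–80 mg/dl used, 5–6 per group. Given 100 mg/kg orally as suspension in 1.0% gum acacia (controls vehicle alone). Sucrose 10.0 g/kg orally 30 min later. Glucometer readings at 30, 60, 90, 120 min. Percent activity derived from AUC of treated versus control groups.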

[2] = system: Rattus norvegicus; assay: Antihyperglycemic activity against sucrose challenged streptozotocin-induced diabetic Sprague-Dawley albino rat assessed as reduction in blood glucose level at 100 mg/kg, po administered 30 mins before sucrose challenge measured after 5 hrs; assay type: functional
How it was run: (§1)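 Male Sprague Dawley rats, 160 ± 20 g, fasted overnight, given streptozotocin 60 mg/kg ip in 100 mM citrate pH 4.5. Rats with glucose 144–270 mg/dl at 48 h count as diabetic, 5–6 per group. Dosed 100 mg/kg orally in 1.0% gum acacia. Sucrose 2.5 g/kg given 30 min later. Glucose read at 30–300 min and 24 h. Non-responders excluded.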

[3] = organism: Mus musculus; assay: Antihyperglycemic activity in C57BL/Ks db/db mouse assessed as reduction in blood glucose level measured after 3 days relative to control; assay type: functional
[4] = system: Rattus norvegicus; assay: Antihyperglycemic activity against sucrose challenged streptozotocin-induced diabetic Sprague-Dawley albino rat assessed as reduction in blood glucose level at 100 mg/kg, po administered 30 mins before sucrose challenge measured after 24 hrs; assay type: functional; how it was run: as §1
[5] = system: Rattus norvegicus; assay: Antihyperglycemic activity against sucrose challenged streptozotocin-induced diabetic Sprague-Dawley albino rat assessed as reduction in blood glucose level at 7.5 mg/kg, po administered 30 mins before sucrose challenge; assay type: functional
How it was run: (§2)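 Streptozotocin-diabetic Sprague Dawley rats: streptozotocin 60 mg/kg ip in citrate pH 4.5; rats at 144–270 mg/dl after 48 h used. Oral doses of 7.5–100 mg/kg in 1.0% gum acacia, then sucrose 2.5 g/kg. Glucose measured at 30, 60, 90, 120, 180, 240, 300 and 1440 min. ED50 taken from dose response. Mean ± SD, n = 5; Dunnett's test.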

[6] = system: Rattus norvegicus; assay: Antihyperglycemic activity against sucrose challenged streptozotocin-induced diabetic Sprague-Dawley albino rat assessed as reduction in blood glucose level at 15 mg/kg, po administered 30 mins before sucrose challenge; assay type: functional; how it was run: as §2
[7] = system: Rattus norvegicus; assay: Antihyperglycemic activity against sucrose challenged streptozotocin-induced diabetic Sprague-Dawley albino rat assessed as reduction in blood glucose level at 25 mg/kg, po administered 30 mins before sucrose challenge; assay type: functional; how it was run: as §2
[8] = system: Rattus norvegicus; assay: Antihyperglycemic activity against sucrose challenged streptozotocin-induced diabetic Sprague-Dawley albino rat assessed as reduction in blood glucose level at 50 mg/kg, po administered 30 mins before sucrose challenge; assay type: functional; how it was run: as §2
[9] = system: Rattus norvegicus; assay: Antihyperglycemic activity against sucrose challenged streptozotocin-induced diabetic Sprague-Dawley albino rat assessed as reduction in blood glucose level at 100 mg/kg, po administered 30 mins before sucrose challenge; assay type: functional; how it was run: as §1
[10] = system: Rattus norvegicus; assay: Antihyperglycemic activity against sucrose challenged streptozotocin-induced diabetic Sprague-Dawley albino rat assessed as reduction in blood glucose level administered orally 30 mins before sucrose challenge; assay type: functional; settings: po; how it was run: as §2
[11] = system: Mus musculus; assay: Antihyperglycemic activity in C57BL/Ks db/db mouse assessed as reduction in blood glucose level at 100 mg/kg, po measured 6 days post dose by postprandial glucose tolerance test; assay type: functional; settings: 144 h
How it was run: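 C57BL/KsBom-db mice, 12–18 weeks, 40–50 g, 5 male and 5 female, at 23 °C with 12/12 h light cycle. Treated orally at 100 mg/kg, vehicle 1.0% gum acacia. Day 6 postprandial test: glucose at −0.5 h and 0 h, then at 1, 2, 3, 4 and 6 h after dosing.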

[12] = system: Mus musculus; assay: Antihyperglycemic activity in C57BL/Ks db/db mouse assessed as reduction in blood glucose level at 100 mg/kg, po measured 10 days post dose by postprandial glucose tolerance test; assay type: functional; settings: 240 h, in the assay text read “oral glucose tolerance test” for “postprandial glucose tolerance test”
How it was run: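 db/db mice (C57BL/KsBom, 12–18 weeks, 40–50 g) given 100 mg/kg orally, vehicle 1.0% gum acacia. Day 10 OGTT after overnight fast: glucose at −30 min and drug given, then glucose at 0 min. Glucose 3 g/kg given, with readings at 30, 60, 90 and 120 min.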

[13] = system: Mus musculus; assay: Antidyslipidemic activity in C57BL/Ks db/db mouse assessed as reduction in plasma triglyceride level at 100 mg/kg, po; assay type: functional
How it was run: (§3)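 db/db mice (C57BL/KsBom, 12–18 weeks, 5 male and 5 female) dosed orally at 100 mg/kg in 1.0% gum acacia. Blood collected on day 8 for serum lipids. Mean ± SD, n = 5, against vehicle-treated db/db controls; Dunnett's test.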

[14] = system: Mus musculus; assay: Antidyslipidemic activity in C57BL/Ks db/db mouse assessed as reduction in plasma cholesterol level at 100 mg/kg, po; assay type: functional; how it was run: as §3
[15] = system: Mus musculus; assay: Antidyslipidemic activity in C57BL/Ks db/db mouse assessed as plasma HDL-cholesterol level at 100 mg/kg, po; assay type: functional; how it was run: as §3
[16] = molecular target: T1, Tyrosine-protein phosphatase non-receptor type 1 (Homo sapiens, UniProt P18031); assay: Inhibition of protein tyrosine phosphatase-1B at 10 uM incubated for 10 mins using pNPP substrate in presence of 0.01% Triton X-100 by modified Goldstein method
T1 sequence (P18031 whole entry): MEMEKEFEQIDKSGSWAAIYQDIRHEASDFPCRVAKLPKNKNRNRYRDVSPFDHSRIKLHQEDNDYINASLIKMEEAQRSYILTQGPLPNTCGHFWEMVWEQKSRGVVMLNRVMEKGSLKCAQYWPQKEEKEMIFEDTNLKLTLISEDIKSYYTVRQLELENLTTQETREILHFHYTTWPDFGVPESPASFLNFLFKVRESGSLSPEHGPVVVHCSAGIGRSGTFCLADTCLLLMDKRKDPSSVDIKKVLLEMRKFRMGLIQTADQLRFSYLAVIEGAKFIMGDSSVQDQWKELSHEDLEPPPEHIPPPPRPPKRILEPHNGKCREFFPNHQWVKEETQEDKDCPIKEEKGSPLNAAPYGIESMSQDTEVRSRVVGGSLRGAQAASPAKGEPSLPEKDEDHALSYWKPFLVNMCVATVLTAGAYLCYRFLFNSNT
How it was run: (§4)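 PTP-1B: compound preincubated 10 min with enzyme, with or without 0.01% Triton X-100. Then 10 mM pNPP in 50 mM HEPES pH 7.0 with 1 mM DTT and 2 mM EDTA, 30 min at 37 °C. Stopped with 0.1 N NaOH; absorbance read at 410 nm. p-Nitrophenolate calculated using ε 1.78 × 10⁴ M⁻¹cm⁻¹. Sodium orthovanadate used as reference.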

[17] = molecular target: T1, Tyrosine-protein phosphatase non-receptor type 1; assay: Inhibition of protein tyrosine phosphatase-1B at 10 uM incubated for 10 mins using pNPP substrate in absence of Triton X-100 by modified Goldstein method; how it was run: as §4
[18] = molecular target: T2, Tyrosine-protein phosphatase non-receptor type 1 (Homo sapiens) (UniProt P18031); assay: Inhibition of protein tyrosine phosphatase-1B at 10 uM incubated for 10 mins using pNPP substrate by modified Goldstein method; set-up: Activity: scale not given: the % may be the effect or the level left; how it was run: as §4
T2 sequence (whole entry): T1 sequence (P18031 whole entry)

[19] = molecular target: Dipeptidyl peptidase 4 (Homo sapiens) (UniProt P27487); assay: Inhibition of DPP4 assessed as rate of substrate cleavage using Gly-Pro-AMC substrate by spectrofluorometry
How it was run: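 DPP-IV activity read by fluorescence at 37 °C, excitation 355 nm and emission 460 nm. Initial rate calculated over the first 15 min as increase in fluorescence intensity.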

Chain of Dipeptidyl peptidase 4 (Homo sapiens) (P27487 whole entry, looked up): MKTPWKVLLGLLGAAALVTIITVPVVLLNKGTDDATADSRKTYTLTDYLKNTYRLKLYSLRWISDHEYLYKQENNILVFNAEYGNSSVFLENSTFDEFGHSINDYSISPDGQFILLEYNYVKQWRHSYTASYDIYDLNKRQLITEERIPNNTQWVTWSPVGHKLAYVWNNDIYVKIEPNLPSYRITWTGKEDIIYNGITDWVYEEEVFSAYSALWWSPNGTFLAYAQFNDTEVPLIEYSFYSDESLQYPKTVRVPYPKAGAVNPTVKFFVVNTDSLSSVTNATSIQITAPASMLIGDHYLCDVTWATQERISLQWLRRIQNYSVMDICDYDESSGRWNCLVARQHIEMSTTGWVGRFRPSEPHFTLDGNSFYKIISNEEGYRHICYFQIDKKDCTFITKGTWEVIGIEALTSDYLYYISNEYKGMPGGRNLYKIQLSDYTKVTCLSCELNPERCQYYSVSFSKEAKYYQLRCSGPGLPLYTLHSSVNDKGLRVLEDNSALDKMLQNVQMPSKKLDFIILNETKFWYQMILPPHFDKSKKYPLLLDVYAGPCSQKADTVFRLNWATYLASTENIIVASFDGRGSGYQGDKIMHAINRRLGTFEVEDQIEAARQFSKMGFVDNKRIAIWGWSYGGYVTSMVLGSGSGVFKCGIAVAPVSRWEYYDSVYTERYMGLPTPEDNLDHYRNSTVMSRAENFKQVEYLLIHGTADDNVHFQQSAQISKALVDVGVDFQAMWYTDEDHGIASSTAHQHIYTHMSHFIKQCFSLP

Cc1ccc(S(=O)(=O)NC(=O)NN2CC3CCCC3C2)cc1 (configuration not stated) [GLICLAZIDE]
inhibition in vivo at 100 mg/kg [1]: 44.8%
inhibition in vivo at 100 mg/kg [2]: 27.7%
inhibition (INH) [3]: 17.4%

COc1ccc(-c2cc(-c3ccccc3)no2)c(OCC(O)CN2CCCC2)c1 (configuration not stated)
inhibition in vivo at 100 mg/kg [1]: 26.8%
inhibition in vivo at 100 mg/kg [2]: 18.5%
inhibition in vivo at 100 mg/kg [4]: 17.6%
inhibition (INH) [3]: 15.7%
inhibition in vivo at 7.5 mg/kg [5]: 8.4%
inhibition in vivo at 15 mg/kg [6]: 11.6%
inhibition in vivo at 25 mg/kg [7]: 13.8%
inhibition in vivo at 50 mg/kg [8]: 17.9%
inhibition in vivo at 100 mg/kg [9]: 18.5%
ED50 [10]: 80.2 mg/kg
inhibition in vivo at 100 mg/kg [11]: 15.9%
inhibition in vivo at 100 mg/kg [12]: 15.5%
inhibition in vivo at 100 mg/kg [13]: -8.5%
inhibition in vivo at 100 mg/kg [14]: -9.8%
Activity [15]: 1.8%
IC50 [16]: 4.2 µM
IC50 [17]: 3.4 µM
Activity [18]: 86.2%
inhibition [19]: inactive

COc1ccc(-c2cc(-c3ccccc3)no2)c(OCCN2CCCC2)c1
inhibition in vivo at 100 mg/kg [1]: 36.9%
inhibition in vivo at 100 mg/kg [2]: 27.7%
inhibition in vivo at 100 mg/kg [4]: 28.7%
inhibition (INH) [3]: 22.8%
inhibition in vivo at 7.5 mg/kg [5]: 11.5%
inhibition in vivo at 15 mg/kg [6]: 13.7%
inhibition in vivo at 25 mg/kg [7]: 15.2%
inhibition in vivo at 50 mg/kg [8]: 18.5%
inhibition in vivo at 100 mg/kg [9]: 27.7%
ED50 [10]: 54.8 mg/kg
inhibition in vivo at 100 mg/kg [11]: 21.4%
inhibition in vivo at 100 mg/kg [12]: 21.6%
inhibition in vivo at 100 mg/kg [13]: -10.5%
inhibition in vivo at 100 mg/kg [14]: -17.6%
Activity [15]: 3%
IC50 [16]: 1.51 µM
IC50 [17]: 1.5 µM
inhibition [18]: 99.2%
inhibition [19]: inactive

CN(C)C(=N)NC(=N)N [METFORMIN]
inhibition in vivo at 100 mg/kg [1]: 12.9%
inhibition in vivo at 100 mg/kg [4]: 20.2%
inhibition (INH) [3]: 11.2%

CCN(CC)CCOc1cc(OC)ccc1-c1cc(-c2ccccc2)no1
inhibition in vivo at 100 mg/kg [1]: 29.9%
inhibition in vivo at 100 mg/kg [2]: 26.9%
inhibition in vivo at 100 mg/kg [4]: 25.7%
inhibition (INH) [3]: 21%
inhibition in vivo at 7.5 mg/kg [5]: 10.3%
inhibition in vivo at 15 mg/kg [6]: 15.5%
inhibition in vivo at 25 mg/kg [7]: 19.5%
inhibition in vivo at 50 mg/kg [8]: 21.7%
inhibition in vivo at 100 mg/kg [9]: 25.4%
ED50 [10]: 45.3 mg/kg
inhibition in vivo at 100 mg/kg [11]: 22.6%
inhibition in vivo at 100 mg/kg [12]: 21.5%
inhibition in vivo at 100 mg/kg [13]: -12%
inhibition in vivo at 100 mg/kg [14]: -14.5%
Activity [15]: 3.9%
IC50 [16]: 2.9 µM
IC50 [17]: 2.97 µM
inhibition [18]: 94.7%
inhibition [19]: inactive

COc1ccc(-c2cc(-c3ccccc3)no2)c(OCCCN2CCCC2)c1
inhibition in vivo at 100 mg/kg [1]: 21.2%
inhibition in vivo at 100 mg/kg [2]: 13.4%
inhibition in vivo at 100 mg/kg [4]: 11.2%
IC50 [16]: 3.46 µM
IC50 [17]: 3.5 µM
inhibition [18]: 82.7%
inhibition [19]: inactive

COc1ccc(-c2cc(-c3ccccc3)no2)c(OCCN(C(C)C)C(C)C)c1
inhibition in vivo at 100 mg/kg [1]: 21.7%
inhibition in vivo at 100 mg/kg [2]: 11.4%
inhibition in vivo at 100 mg/kg [4]: 9.7%
IC50 [16]: 5.44 µM
IC50 [17]: 5.5 µM
inhibition [18]: 89.4%
inhibition [19]: inactive

COc1ccc(Cl)cc1C(=O)NCCc1ccc(S(=O)(=O)NC(=O)NC2CCCCC2)cc1 [GLYBURIDE]
inhibition in vivo at 100 mg/kg [1]: 33.9%
inhibition in vivo at 100 mg/kg [2]: 32.8%
inhibition (INH) [3]: 13.6%

COc1ccc(-c2cc(-c3ccccc3)no2)c(OCCCN2CCCCC2)c1
inhibition in vivo at 100 mg/kg [1]: 20.8%
inhibition in vivo at 100 mg/kg [2]: 14.7%
inhibition in vivo at 100 mg/kg [4]: 15%
IC50 [16]: 4.42 µM
IC50 [17]: 4.4 µM
inhibition [18]: 89.5%
inhibition [19]: inactive
